Reference: ChEMBL document CHEMBL1649346, “Antiproliferative activity of phenylbutyrate ester of haloperidol metabolite II [(±)-MRJF4] in prostate cancer cells” (Eur J Med Chem, 2011)
Several values for one entry are separate records, joined by “and”; a condition that tells them apart may be missing. Identical values can stand only once. Activity calls are given as the source filed them. The calls are words filed in the database; no cut-off is given here.

What was measured:
[1] = Displacement of [3H]DTG from sigma 2 receptor in guinea pig brain membrane after 120 mins by liquid scintillation counting; format: cell membranes, Cavia porcellus
Summary of the method: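 Guinea pig membranes were incubated 120 min at room temperature with 3 nM [³H]DTG and (+)-SKF10,047 to mask σ1 sites, in 50 mM Tris-HCl pH 8.0. DTG defined nonspecific binding. Samples were filtered on PEI-presoaked glass-fibre filters, washed and counted by liquid scintillation; Ki was calculated.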

LNCaP [2] = assay: Antiproliferative activity against human LNCAP cells after 24 hrs by MTT assay; format: functional, cell-based
Summary of the method: (§1)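 LNCaP cells were grown in RPMI 1640 with 10% heat-inactivated FBS, penicillin/streptomycin, HEPES, 1 mM pyruvate and 2.5 g/L glucose. PC3 cells were grown in RPMI 1640 with 10% FBS and penicillin/streptomycin, at 37 °C in 5% CO₂. Cells were seeded at 4 × 10⁴ per well and left to adhere overnight. Compounds were diluted 1:1000 from DMSO stocks, with a 0.1% DMSO vehicle, and incubated 24–96 h without medium change. MTT was added for 4 h, the formazan dissolved in DMSO, and A570 read. Runs were in quadruplicate; ED50 was taken from dose-effect curves against vehicle.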

[3] = biological target: T1, Histone deacetylase (Homo sapiens) (UniProt Q13547+O15379+Q9UBN7+Q92769+Q9UQL6+Q8WUI4+Q9BY41+Q96DB2+P56524+Q9UKV0+Q969S8); settings: HeLa, 1.5 mM
PC-3 [4] = assay: Antiproliferative activity against human PC3 cells after 24 hrs by MTT assay; format: functional, cell-based; settings: PC-3, 24 h; summary of the method: as §1
[5] = biological target: Sigma non-opioid intracellular receptor 1 (Cavia porcellus, UniProt Q60492); assay: Displacement of [3H]-(+)-pentazocine from sigma 1 receptor in guinea pig brain membrane after 150 mins by liquid scintillation counting; format: cell membranes
Summary of the method: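 Guinea pig membranes were incubated to equilibrium, 150 min at 37 °C, with 3 nM [³H]-(+)-pentazocine (45 Ci/mmol) and increasing levels of displacer in 50 mM Tris-HCl pH 7.4. Haloperidol defined nonspecific binding. Samples were filtered on PEI-presoaked glass-fibre filters, washed with ice-cold buffer and counted by liquid scintillation; Ki was calculated.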

[6] = biological target: T1, Histone deacetylase (Homo sapiens); assay: Inhibition of HDAC in human HeLa cells at 10 uM after 10 mins by fluorometric assay; format: cell-based
Summary of the method: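 The HDAC fluorescent activity kit was used with supplied HeLa extract. Test agent was added in assay buffer, with trichostatin A (1 µM listed) as full-inhibition control. The reaction was started with acetyl-lysine Fluor de Lys substrate at 25–37 °C and stopped after 10 min with developer, then held 10–15 min at room temperature. Fluorescence was read at ex 360/em 460 nm. Percent inhibition was taken against the uninhibited reaction, in triplicate.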

PC-3 [7] = assay: Antiproliferative activity against human PC3 cells after 72 hrs by MTT assay; format: functional, cell-based; settings: PC-3, 72 h; summary of the method: as §1
D(2) dopamine receptor = D(2) dopamine receptor (Rattus norvegicus, UniProt P61169); assay: Displacement radioligand form dopamine D2 receptor in rat striatum by liquid scintillation counting; format: tissue-based
PC-3 [8] = assay: Antiproliferative activity against human PC3 cells after 48 hrs by MTT assay; format: functional, cell-based; settings: PC-3, 48 h; summary of the method: as §1
LNCaP [9] = assay: Antiproliferative activity against human LNCAP cells after 48 hrs by MTT assay; format: functional, cell-based; summary of the method: as §1
[10] = biological target: T1, Histone deacetylase (Homo sapiens); assay: Inhibition of HDAC in human LNCAP cells at 10 uM after 10 mins by fluorometric assay; format: cell-based
Summary of the method: (§2)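 LNCaP or PC3 cells were seeded at 3 × 10⁵ per dish, left overnight, then treated in medium for 1 h (and 24 h). Cells were PBS-washed and lysed, and nuclear protein was extracted with the NE-PER kit. Extracts received assay buffer only plus Fluor de Lys substrate, 10 min at 25–37 °C, then developer. Fluorescence was read at ex 360/em 460 nm relative to DMSO-treated control, in triplicate.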

PC-3 [11] = assay: Antiproliferative activity against human PC3 cells after 96 hrs by MTT assay; format: functional, cell-based; settings: PC-3, 96 h; summary of the method: as §1
LNCaP [12] = assay: Antiproliferative activity against human LNCAP cells at 10 to 25 uM after 24 hrs by MTT assay; format: functional
Summary of the method: (§3)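 Percent growth was scored against vehicle-treated control (0.1% DMSO, 1:1000 dilution of DMSO stock) using the MTT assay. LNCaP cells were in supplemented RPMI 1640 with HEPES, pyruvate and glucose; PC3 cells were in RPMI 1640 with 10% FBS. Cells were seeded at 4 × 10⁴ per well and exposed 24, 48, 72 or 96 h. MTT was added for 4 h, the formazan dissolved in DMSO, and A570 read; n = 4.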

LNCaP [13] = assay: Antiproliferative activity against human LNCAP cells after 72 hrs by MTT assay; format: functional, cell-based; summary of the method: as §1
D(3) dopamine receptor = D(3) dopamine receptor (Rattus norvegicus, UniProt P19020); assay: Displacement radioligand form dopamine D3 receptor in rat olfactory tubercle by liquid scintillation counting; format: tissue-based
LNCaP [14] = assay: Antiproliferative activity against human LNCAP cells after 96 hrs by MTT assay; format: functional, cell-based; summary of the method: as §1
PC-3 [15] = assay: Antiproliferative activity against human PC3 cells at 10 to 25 uM after 24 hrs by MTT assay; format: functional; summary of the method: as §3
[16] = biological target: T1, Histone deacetylase (Homo sapiens); assay: Inhibition of HDAC in human PC3 cells at 10 uM after 10 mins by fluorometric assay; format: cell-based; settings: PC-3; summary of the method: as §2
PC-3 [17] = assay: Antiproliferative activity against human PC3 cells at 10 uM after 96 hrs by MTT assay; format: functional, cell-based; summary of the method: as §3
LNCaP [18] = assay: Antiproliferative activity against human LNCAP cells at 10 uM after 96 hrs by MTT assay; format: functional, cell-based; summary of the method: as §3

D(3) dopamine receptor, sequence (P19020 whole entry): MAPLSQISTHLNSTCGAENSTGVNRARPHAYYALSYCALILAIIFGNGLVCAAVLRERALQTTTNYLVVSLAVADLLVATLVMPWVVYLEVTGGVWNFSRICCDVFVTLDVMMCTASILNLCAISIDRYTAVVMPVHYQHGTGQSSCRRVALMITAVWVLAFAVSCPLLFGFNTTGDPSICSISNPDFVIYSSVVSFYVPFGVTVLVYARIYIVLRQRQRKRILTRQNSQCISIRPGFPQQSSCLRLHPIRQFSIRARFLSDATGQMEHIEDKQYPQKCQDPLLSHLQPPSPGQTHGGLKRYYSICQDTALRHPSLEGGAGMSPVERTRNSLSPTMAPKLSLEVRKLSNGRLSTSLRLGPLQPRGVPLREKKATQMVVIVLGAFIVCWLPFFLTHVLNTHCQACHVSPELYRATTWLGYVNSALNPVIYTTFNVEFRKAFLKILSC
Sigma non-opioid intracellular receptor 1, sequence (Q60492 whole entry): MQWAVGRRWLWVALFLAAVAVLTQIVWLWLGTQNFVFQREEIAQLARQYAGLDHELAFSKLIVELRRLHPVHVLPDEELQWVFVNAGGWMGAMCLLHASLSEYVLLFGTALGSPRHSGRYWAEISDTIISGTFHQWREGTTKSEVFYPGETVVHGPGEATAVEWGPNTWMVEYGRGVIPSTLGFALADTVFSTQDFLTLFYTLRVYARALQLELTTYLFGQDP
D(2) dopamine receptor, sequence (P61169 whole entry): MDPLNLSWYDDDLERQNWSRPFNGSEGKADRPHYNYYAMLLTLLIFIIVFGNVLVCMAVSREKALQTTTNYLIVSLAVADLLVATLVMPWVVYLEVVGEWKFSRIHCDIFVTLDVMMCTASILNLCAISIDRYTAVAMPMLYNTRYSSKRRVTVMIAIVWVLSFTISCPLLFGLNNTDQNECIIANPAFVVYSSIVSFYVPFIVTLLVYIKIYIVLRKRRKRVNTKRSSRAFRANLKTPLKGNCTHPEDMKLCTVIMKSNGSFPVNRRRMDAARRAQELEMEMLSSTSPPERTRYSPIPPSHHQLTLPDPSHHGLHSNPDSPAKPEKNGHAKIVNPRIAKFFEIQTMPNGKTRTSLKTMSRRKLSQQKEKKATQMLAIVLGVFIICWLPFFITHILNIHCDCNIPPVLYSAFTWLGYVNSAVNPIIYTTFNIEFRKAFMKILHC

Ki [1]	IC50 (LNCaP [2])	inhibition [3]	IC50 (PC-3 [4])	Ki [5]	inhibition [6]	IC50 (PC-3 [7])	Ki (D(2) dopamine receptor)	IC50 (PC-3 [8])	IC50 (LNCaP [9])	inhibition [10]	IC50 (PC-3 [11])	IC50 (LNCaP [13])	IC50 (LNCaP [14])	inhibition [16]	Structure (SMILES)	Activity (LNCaP [12])	Ki (D(3) dopamine receptor)	Activity (PC-3 [15])	Activity (PC-3 [17])	Activity (LNCaP [18])
0.016 µM															O=C(CCCN1CCC(O)(c2ccc(Cl)cc2)CC1)c1ccc(F)cc1 [HALOPERIDOL]					
> 10 µM	2320 µM	60%	2270 µM	> 10 µM											O=C(O)CCCc1ccccc1					
0.105 µM	10.9 µM		12.9 µM	0.162 µM	inactive	7.8 µM	> 5 µM	11 µM	8.83 µM	inactive	6.78 µM	8.13 µM	6.65 µM	inactive	O=C(CCCc1ccccc1)OC(CCCN1CCC(O)(c2ccc(Cl)cc2)CC1)c1ccc(F)cc1 (racemic)	45% and 40% and 20%	> 5 µM	10%	Active	Active

Structure (SMILES)	Ki [1]	IC50 (LNCaP [2])	inhibition [3]	IC50 (PC-3 [4])	Ki [5]	inhibition [6]	IC50 (PC-3 [7])	Ki (D(2) dopamine receptor)	IC50 (PC-3 [8])	IC50 (LNCaP [9])	inhibition [10]	IC50 (PC-3 [11])	IC50 (LNCaP [13])	IC50 (LNCaP [14])	inhibition [16]	Activity (LNCaP [12])	Ki (D(3) dopamine receptor)	Activity (PC-3 [15])	Activity (PC-3 [17])	Activity (LNCaP [18])
OC(CCCN1CCC(O)(c2ccc(Cl)cc2)CC1)c1ccc(F)cc1 (centres undefined) [HYDROXYHALOPERIDOL]	0.00098 µM	177 µM		208 µM													1.1 µM			
